The source made the active and inactive calls. The rule behind the calls is not given here.
Key:
[1] = molecular target: T1, Muscarinic acetylcholine receptor M1 (Homo sapiens) (UniProt P11229); experiment: Intrinsic activity at human muscarinic M1 receptor expressed in CHO cells assessed as intracellular calcium mobilization after 10 to 15 mins by FLIPR assay; format: functional, cell-based
T1 sequence (whole entry): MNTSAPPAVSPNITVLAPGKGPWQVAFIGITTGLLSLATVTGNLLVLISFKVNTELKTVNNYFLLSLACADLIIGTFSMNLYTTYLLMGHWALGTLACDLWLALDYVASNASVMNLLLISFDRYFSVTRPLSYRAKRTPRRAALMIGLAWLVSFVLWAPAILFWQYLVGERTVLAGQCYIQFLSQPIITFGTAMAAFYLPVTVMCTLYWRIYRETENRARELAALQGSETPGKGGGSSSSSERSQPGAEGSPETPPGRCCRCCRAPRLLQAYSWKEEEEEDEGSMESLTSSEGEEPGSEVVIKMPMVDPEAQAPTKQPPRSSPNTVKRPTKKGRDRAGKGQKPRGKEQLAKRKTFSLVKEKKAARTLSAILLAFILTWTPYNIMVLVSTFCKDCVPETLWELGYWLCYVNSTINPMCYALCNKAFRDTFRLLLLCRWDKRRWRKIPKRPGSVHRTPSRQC
Outline: (§1)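 Human M1 mAChR stably expressed in CHO cells; agonist-induced intracellular Ca2+ mobilization read by fluorometric imaging plate reader (FLIPR).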

[2] = molecular target: T2, Muscarinic acetylcholine receptor M3 (Homo sapiens, UniProt P20309); experiment: Agonist activity at human muscarinic M3 receptor expressed in CHO cells assessed as intracellular calcium mobilization after 10 to 15 mins by FLIPR assay; format: functional, cell-based
Target sequence in this assay (P20309 whole entry): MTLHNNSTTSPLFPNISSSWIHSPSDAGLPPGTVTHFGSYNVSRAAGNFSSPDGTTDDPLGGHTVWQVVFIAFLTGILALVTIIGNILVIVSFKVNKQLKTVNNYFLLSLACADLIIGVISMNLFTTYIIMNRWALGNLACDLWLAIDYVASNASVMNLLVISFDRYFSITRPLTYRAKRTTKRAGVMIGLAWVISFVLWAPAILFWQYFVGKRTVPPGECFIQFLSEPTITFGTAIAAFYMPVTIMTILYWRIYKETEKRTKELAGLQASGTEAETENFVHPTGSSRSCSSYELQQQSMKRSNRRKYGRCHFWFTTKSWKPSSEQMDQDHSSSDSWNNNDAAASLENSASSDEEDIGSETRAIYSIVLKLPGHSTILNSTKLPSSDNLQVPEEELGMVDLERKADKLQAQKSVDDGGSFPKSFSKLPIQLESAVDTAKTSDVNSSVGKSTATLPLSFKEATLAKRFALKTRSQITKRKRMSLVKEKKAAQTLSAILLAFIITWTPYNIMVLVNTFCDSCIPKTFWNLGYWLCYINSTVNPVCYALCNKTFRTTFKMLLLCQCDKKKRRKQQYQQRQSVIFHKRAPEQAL

[3] = molecular target: T3, Muscarinic acetylcholine receptor M5 (Homo sapiens, UniProt P08912); experiment: Agonist activity at human muscarinic M5 receptor expressed in CHO cells assessed as intracellular calcium mobilization after 10 to 15 mins by FLIPR assay; format: functional, cell-based
T3 sequence (P08912 whole entry): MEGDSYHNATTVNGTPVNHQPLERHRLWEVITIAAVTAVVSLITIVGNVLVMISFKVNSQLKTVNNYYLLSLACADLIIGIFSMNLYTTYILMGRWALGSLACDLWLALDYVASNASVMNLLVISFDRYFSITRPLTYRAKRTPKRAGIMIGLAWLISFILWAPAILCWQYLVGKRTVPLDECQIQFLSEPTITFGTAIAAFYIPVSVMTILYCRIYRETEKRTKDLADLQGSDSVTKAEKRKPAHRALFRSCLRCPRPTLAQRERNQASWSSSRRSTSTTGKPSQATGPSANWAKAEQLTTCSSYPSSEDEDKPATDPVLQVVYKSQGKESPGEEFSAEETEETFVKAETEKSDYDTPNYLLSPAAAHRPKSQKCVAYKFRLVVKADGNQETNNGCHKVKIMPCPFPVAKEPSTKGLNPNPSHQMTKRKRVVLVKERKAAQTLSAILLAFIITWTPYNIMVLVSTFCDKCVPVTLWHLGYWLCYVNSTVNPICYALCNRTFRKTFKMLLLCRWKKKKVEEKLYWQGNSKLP

[4] = molecular target: T4, Muscarinic acetylcholine receptor M2 (Homo sapiens) (UniProt P08172); experiment: Intrinsic activity at human muscarinic M2 receptor expressed in CHO cells coexpressing Galpha16 subunit assessed as intracellular calcium mobilization after 10 to 15 mins by FLIPR assay; format: functional, cell-based
T4 sequence (whole entry): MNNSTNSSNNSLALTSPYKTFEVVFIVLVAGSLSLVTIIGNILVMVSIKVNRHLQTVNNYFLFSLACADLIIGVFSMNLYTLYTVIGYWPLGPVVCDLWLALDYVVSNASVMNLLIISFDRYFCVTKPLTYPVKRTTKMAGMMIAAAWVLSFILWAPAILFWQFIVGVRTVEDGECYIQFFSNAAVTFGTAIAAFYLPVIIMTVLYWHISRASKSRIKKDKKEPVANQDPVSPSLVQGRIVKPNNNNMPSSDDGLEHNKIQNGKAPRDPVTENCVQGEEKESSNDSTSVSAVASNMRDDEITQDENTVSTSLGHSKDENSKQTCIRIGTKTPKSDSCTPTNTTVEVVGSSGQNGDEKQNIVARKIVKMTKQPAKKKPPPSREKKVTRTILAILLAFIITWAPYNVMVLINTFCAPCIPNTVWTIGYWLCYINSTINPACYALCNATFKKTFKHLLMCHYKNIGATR

[5] = molecular target: T5, Muscarinic acetylcholine receptor M4 (Homo sapiens) (UniProt P08173); experiment: Intrinsic activity at human muscarinic M4 receptor expressed in CHO cells coexpressing Galpha16 subunit assessed as intracellular calcium mobilization after 10 to 15 mins by FLIPR assay; format: functional, cell-based
T5 sequence (whole entry): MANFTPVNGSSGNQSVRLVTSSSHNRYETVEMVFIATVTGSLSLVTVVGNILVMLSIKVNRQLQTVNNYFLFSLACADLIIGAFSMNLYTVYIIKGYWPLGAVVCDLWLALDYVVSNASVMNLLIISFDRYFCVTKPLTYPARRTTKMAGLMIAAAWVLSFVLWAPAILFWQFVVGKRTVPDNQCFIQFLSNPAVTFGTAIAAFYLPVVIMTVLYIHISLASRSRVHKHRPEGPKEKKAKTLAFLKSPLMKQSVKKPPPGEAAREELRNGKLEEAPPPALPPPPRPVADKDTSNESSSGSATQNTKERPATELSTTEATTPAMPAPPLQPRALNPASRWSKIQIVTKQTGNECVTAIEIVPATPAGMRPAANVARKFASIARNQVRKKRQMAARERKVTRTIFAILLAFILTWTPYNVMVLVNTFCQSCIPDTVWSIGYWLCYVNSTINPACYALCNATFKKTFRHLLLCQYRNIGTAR

Liver microsomes = experiment: Intrinsic clearance in human liver microsomes; format: ADME, Microsome
[6] = Blood clearance in rat at 1 mg/kg, iv; format: ADME, organism-based; parameters: dose 1 mg/kg, route intravenous
[7] = Half life in rat at 1 mg/kg, iv; format: ADME, organism-based; parameters: dose 1 mg/kg, route intravenous; conditions: in vivo
[8] = molecular target: T6, Muscarinic acetylcholine receptor M4 (Homo sapiens, UniProt P08173); experiment: Agonist activity at human muscarinic M4 receptor expressed in CHO cells coexpressing Galpha16 subunit assessed as intracellular calcium mobilization after 10 to 15 mins by FLIPR assay; format: functional, cell-based
T6 sequence (P08173 whole entry): T5 sequence (whole entry)

[9] = molecular target: Voltage-gated inwardly rectifying potassium channel KCNH2 (Homo sapiens, UniProt Q12809); experiment: Binding affinity to human ERG
Voltage-gated inwardly rectifying potassium channel KCNH2, sequence (Q12809 whole entry): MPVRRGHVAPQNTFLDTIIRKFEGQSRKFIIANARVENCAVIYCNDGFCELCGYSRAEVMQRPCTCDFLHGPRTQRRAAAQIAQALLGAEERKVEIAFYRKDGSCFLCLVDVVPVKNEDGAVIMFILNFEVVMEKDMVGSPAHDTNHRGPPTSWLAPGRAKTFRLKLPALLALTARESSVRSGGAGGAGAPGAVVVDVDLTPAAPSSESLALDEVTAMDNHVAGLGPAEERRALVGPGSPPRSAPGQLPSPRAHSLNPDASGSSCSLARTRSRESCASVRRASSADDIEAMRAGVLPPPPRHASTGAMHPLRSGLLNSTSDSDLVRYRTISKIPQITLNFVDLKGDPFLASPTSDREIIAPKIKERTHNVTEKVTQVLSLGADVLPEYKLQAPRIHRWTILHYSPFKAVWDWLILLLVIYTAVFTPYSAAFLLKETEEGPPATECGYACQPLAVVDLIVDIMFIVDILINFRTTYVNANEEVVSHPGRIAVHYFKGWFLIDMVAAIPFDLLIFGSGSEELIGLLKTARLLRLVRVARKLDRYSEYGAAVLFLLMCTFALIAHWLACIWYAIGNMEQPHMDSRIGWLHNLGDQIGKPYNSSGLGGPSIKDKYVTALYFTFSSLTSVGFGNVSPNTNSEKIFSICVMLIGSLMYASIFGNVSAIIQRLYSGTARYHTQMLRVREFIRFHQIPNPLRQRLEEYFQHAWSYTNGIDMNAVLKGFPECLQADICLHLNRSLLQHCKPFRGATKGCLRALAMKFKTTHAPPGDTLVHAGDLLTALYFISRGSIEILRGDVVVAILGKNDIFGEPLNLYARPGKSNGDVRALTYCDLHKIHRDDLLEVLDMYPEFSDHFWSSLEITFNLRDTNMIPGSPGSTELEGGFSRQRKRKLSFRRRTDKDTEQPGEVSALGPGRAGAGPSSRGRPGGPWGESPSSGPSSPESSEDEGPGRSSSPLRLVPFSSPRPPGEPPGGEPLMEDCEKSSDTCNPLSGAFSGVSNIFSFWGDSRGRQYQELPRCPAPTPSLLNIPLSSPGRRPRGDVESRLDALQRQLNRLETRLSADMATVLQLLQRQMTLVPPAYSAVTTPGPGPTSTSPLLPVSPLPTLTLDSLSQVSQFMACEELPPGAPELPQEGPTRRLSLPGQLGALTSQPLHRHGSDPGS

[10] = molecular target: T2, Muscarinic acetylcholine receptor M3; experiment: Intrinsic activity at human muscarinic M3 receptor expressed in CHO cells assessed as intracellular calcium mobilization after 10 to 15 mins by FLIPR assay; format: functional, cell-based
Target sequence in this assay (P20309 whole entry, looked up): as the sequence (P20309 whole entry) above

[11] = Ratio of drug level in brain to blood in rat at 3 mg/kg, po; format: ADME, organism-based; parameters: dose 3 mg/kg, route oral
Rattus norvegicus [12] = experiment: Increase in neuronal firing rate in Sprague-Dawley rat hippocampal CA1 region at 1 mg/kg, iv; format: functional
Outline: (§2)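 Rat hippocampal CA1 neuronal cell firing rate recorded after iv dosing at 0.3 or 1 mg/kg. Where used, scopolamine was given at 3 mg/kg ip […] before the iv dose. Statistics by repeated measures ANOVA.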

Rattus norvegicus [13] = experiment: Increase in neuronal firing rate in Sprague-Dawley rat hippocampal CA1 region at 0.3 mg/kg, iv; format: functional, organism-based; parameters: dose 0.3 mg/kg; outline: as §2
Rattus norvegicus [14] = experiment: Increase in neuronal firing rate in Sprague-Dawley rat hippocampal CA1 region at 1 mg/kg, iv pretreated with 3 mg/kg, ip mAChR antagonist scopolamine for 10 mins; format: functional, organism-based
Rattus norvegicus [15] = experiment: Antidementia activity against scopolamine-induced amnesia in Wistar rat assessed as improvement in recall latency to transfer from bright to dark compartment administered orally 2 hrs before scopolamine challenge measured after 24 hrs post training by passive avoidance test; format: functional, organism-based
Outline: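 Rat passive avoidance task with scopolamine (0.8 mg/kg) given to induce amnesia. Test agent dosed orally at 1, 3 and 10 mg/kg. Groups compared with vehicle-treated controls and with scopolamine alone.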

[16] = molecular target: T7, Muscarinic acetylcholine receptor M1 (Homo sapiens, UniProt P11229); experiment: Agonist activity at human muscarinic M1 receptor expressed in CHO cells assessed as intracellular calcium mobilization after 10 to 15 mins by FLIPR assay; format: functional, cell-based; outline: as §1
T7 sequence (P11229 whole entry): T1 sequence (whole entry)

[17] = molecular target: T8, Muscarinic acetylcholine receptor M2 (Homo sapiens, UniProt P08172); experiment: Agonist activity at human muscarinic M2 receptor expressed in CHO cells coexpressing Galpha16 subunit assessed as intracellular calcium mobilization after 10 to 15 mins by FLIPR assay; format: functional, cell-based
T8 sequence (P08172 whole entry): T4 sequence (whole entry)

[18] = molecular target: T9, 5-hydroxytryptamine receptor 1A (Homo sapiens, UniProt P08908); experiment: Activity at 5HT1A receptor
T9 sequence (P08908 whole entry): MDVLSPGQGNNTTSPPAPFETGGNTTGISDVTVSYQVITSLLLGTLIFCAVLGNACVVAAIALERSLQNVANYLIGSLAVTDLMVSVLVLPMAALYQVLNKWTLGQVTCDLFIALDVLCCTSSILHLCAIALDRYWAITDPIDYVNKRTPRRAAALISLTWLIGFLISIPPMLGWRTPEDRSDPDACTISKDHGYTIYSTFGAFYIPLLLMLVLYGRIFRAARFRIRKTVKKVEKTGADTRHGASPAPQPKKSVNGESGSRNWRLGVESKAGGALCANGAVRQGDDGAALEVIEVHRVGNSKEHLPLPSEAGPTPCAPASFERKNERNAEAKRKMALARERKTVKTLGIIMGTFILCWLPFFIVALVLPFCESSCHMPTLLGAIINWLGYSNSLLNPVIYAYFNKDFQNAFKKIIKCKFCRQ

[19] = molecular target: 5-hydroxytryptamine receptor 2A (Homo sapiens, UniProt P28223); experiment: Binding affinity to 5HT2A receptor
5-hydroxytryptamine receptor 2A, sequence (P28223 whole entry): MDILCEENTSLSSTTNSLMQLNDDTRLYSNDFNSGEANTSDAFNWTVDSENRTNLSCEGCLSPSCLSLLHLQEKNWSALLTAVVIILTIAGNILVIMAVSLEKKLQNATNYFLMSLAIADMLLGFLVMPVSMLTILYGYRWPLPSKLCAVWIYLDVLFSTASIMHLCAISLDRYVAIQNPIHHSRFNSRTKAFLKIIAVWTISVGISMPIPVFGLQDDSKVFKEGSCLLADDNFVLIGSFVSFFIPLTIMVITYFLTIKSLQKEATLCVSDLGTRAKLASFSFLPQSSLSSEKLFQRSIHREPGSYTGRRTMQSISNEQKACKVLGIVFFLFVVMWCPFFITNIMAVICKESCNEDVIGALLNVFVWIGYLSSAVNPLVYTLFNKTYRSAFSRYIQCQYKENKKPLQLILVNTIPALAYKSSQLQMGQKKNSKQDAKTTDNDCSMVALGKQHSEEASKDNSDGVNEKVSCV

D(2) dopamine receptor = D(2) dopamine receptor (Homo sapiens, UniProt P14416); experiment: Binding affinity to dopamine D2 receptor
D(2) dopamine receptor, sequence (P14416 whole entry): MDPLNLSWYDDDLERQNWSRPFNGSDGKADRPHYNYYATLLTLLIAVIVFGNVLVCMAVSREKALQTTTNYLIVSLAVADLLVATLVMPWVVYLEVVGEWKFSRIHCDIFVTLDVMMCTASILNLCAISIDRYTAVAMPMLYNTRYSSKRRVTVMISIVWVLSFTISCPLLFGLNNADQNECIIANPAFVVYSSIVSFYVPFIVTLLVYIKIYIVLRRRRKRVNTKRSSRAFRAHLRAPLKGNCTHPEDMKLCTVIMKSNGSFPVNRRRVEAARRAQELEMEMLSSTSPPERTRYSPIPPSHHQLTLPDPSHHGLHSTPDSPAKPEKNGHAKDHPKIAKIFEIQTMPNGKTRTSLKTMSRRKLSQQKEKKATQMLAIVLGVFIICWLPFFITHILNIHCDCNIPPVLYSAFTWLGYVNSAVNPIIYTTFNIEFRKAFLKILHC

D(3) dopamine receptor = D(3) dopamine receptor (Homo sapiens, UniProt P35462); experiment: Binding affinity to dopamine D3 receptor
D(3) dopamine receptor, sequence (P35462 whole entry): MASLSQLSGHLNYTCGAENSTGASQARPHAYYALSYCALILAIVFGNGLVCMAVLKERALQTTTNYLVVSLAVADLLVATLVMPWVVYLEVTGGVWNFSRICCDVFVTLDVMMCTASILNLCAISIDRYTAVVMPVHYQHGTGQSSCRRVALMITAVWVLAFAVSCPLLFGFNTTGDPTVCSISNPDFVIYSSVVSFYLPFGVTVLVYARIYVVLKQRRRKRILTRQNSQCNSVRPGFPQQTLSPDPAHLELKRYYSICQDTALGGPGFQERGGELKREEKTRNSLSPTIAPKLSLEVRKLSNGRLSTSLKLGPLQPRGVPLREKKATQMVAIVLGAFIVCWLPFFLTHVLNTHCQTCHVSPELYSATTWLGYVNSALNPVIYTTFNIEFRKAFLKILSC

[20] = Half life in rat at 3 mg/kg, po; format: ADME, organism-based; parameters: dose 3 mg/kg, route oral; conditions: in vivo

For `O=c1[nH]c2ccccc2n1C1CCN(C2CCOCC2)CC1`, the Intrinsic activity [1] was 101%, the EC50 [2] was greater than 10 µM and the EC50 [3] was greater than 10 µM. The Intrinsic activity [4] was 88%, the Intrinsic activity [5] was 77% and the CLH (Liver microsomes) was 0.5 mL/min/g. The clearance [6] was 68 mL/min/kg and the half-life [7] was 0.5 h.

Compound `Cc1cc2c(cc1F)[nH]c(=O)n2C1CCN(C2CCOCC2)CC1` has an Intrinsic activity [1] of 94%, an EC50 [8] of 0.501 µM and an IC50 [9] of 12.6 µM. It also gave an Intrinsic activity [4] of 71%, an Intrinsic activity [10] of 58% and an Intrinsic activity [5] of 71%. For the same compound, the Kp [11] was 0.6, the “fold change (FC)” value (Rattus norvegicus [12]) was 3 and the Activity (Rattus norvegicus [13]) was “inactive”. For the same compound, the Activity (Rattus norvegicus [14]) was “inactive” and the Activity (Rattus norvegicus [15]) was “Dose-dependent effect”.

With `O=c1[nH]c2ccccc2n1C1CCN(CCCOc2ccc(F)cc2)CC1` the EC50 [16] was 0.398 µM, the Intrinsic activity [1] was 86% and the EC50 [17] was greater than 25.1 µM. It also gave an EC50 [2] greater than 25.1 µM, an EC50 [8] greater than 25.1 µM and an EC50 [18] of 0.0501 µM. The Ki [19] was 0.00316 µM, the Ki (D(2) dopamine receptor) was 0.000501 µM and the Ki (D(3) dopamine receptor) was 0.00126 µM. It also gave an IC50 [9] of 0.0794 µM.

`Cc1ccc2[nH]c(=O)n(C3CCN(C4CCOCC4)CC3)c2c1` showed an EC50 [16] of 0.00501 µM, an Intrinsic activity [1] of 92% and an EC50 [17] of 0.631 µM. It also gave an EC50 [2] of 3.98 µM, an EC50 [8] of 0.631 µM and an IC50 [9] of 25.1 µM. The Intrinsic activity [4] was 71%, the Intrinsic activity [10] was 72% and the Intrinsic activity [5] was 68%. It also gave a half-life [20] of 2.6 h and a Kp [11] of 0.6.

— ChEMBL document CHEMBL2146410, “Novel N-Substituted Benzimidazolones as Potent, Selective, CNS-Penetrant, and Orally Active M1 mAChR Agonists” (ACS Med Chem Lett, 2010)
